In the library only some 3.1% were active in any assay of this set; here they are far more common.
CHO parental Ca – counter-screen: ATP calcium response change in parental CHO cells. parental CHO-K1, ATP-induced calcium, Fluo-8 fluorescence. inhibition, % at 5.6 µM. 330,000 compounds, 0.63% hits;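 active = inhibition above that plate's mean sample inhibition plus 3 SD, cut at about 26% in these data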
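Test system: parental CHO cells; detection: calcium-sensitive Fluo-8 fluorescence; evaluation: percent inhibition of calcium signal; also added: ATP as calcium-mobilizing challenge; repeats: one well per compound; control set: ATP-challenged DMSO wells low, unchallenged DMSO wells high; compound: single nominal dose of 5.6 µM per compound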
OX1R antag-1 – blocks the human orexin 1 receptor | AID 485270 | OX1R-expressing cells, FRET antagonist read-out | 330,000 compounds, 1.8% hits | inhibition, % at 6.6 µM | O43613; in the data active = inhibition mostly above about 38%, no sharp cut-off; inactive = mostly below about 40%
Target sequence (O43613 whole entry, looked up): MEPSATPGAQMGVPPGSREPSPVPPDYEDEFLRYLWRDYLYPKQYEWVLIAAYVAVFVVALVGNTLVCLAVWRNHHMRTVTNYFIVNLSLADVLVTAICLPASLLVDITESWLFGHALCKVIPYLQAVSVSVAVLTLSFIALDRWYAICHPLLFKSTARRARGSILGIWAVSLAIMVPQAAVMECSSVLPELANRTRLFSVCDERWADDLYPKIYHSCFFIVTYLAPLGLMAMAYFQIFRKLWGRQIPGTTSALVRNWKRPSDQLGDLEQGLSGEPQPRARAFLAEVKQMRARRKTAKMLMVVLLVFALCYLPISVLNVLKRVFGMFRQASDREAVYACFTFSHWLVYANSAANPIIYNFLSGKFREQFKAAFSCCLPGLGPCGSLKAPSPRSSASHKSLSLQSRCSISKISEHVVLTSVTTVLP
OX1R antag-2 – antagonists of human orexin 1 receptor; O43613; CHO/OX1R cells, Fluo-8 calcium fluorescence, orexin A; inhibition, % at 5 µM; 330,000 compounds, 0.43% hits;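 active = inhibition above its plate's threshold, mean inhibition of all tested compounds on the plate plus 3 SD, cut at about 37% in these data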
GPR7 antagonist – blocks human GPR7 receptor signaling. P48145. GPR7-expressing cells, fluorescence antagonist assay. inhibition, % at 4.4 µM. 290,000 compounds, 1.1% hits. AID 1861; in the data active = inhibition above about 16%, passing the limit was not always enough;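 also: cells stimulated with the agonist NPW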
Target sequence (P48145 whole entry, looked up): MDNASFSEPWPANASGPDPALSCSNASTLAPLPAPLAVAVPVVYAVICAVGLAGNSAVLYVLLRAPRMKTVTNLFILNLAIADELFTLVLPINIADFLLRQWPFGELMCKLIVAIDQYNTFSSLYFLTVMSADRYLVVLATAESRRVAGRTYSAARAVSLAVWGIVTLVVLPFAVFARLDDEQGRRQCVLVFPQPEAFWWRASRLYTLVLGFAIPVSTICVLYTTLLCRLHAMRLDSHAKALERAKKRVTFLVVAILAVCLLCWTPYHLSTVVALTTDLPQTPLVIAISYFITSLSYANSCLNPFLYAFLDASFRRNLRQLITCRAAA
GalR3 antag – antagonists of human GalR3. O60755. HEK293 GalR3-CNG cAMP membrane potential fluorescence; galR3 body fused to GalR1 C-terminus. inhibition, % at 3 µM. 360,000 compounds, 0.44% hits. AID 651719;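 active = inhibition above the screen-wide average plus 3 SD, cut at about 13% in these data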;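 also: forskolin and galanin both at EC90 stimulate the cells; cAMP rise reported by CNG channel membrane potential dye signal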
OX1R Ca confirm – OX1R (human) antagonism, confirmed; 1,100 compounds, 38% hits; shares compounds with OX1R antag-2; CHO/OX1R cells, orexin A calcium Fluo-8 fluorescence; AID 492963; inhibition, % at 5 µM; in the data active = inhibition above about 29%
CHO Ca triplic – counter-screen for OX1R antagonists: effect in parental CHO cells | shares compounds with OX1R antag-2 | parental CHO-K1, ATP-induced calcium, Fluo-8 fluorescence | inhibition, % at 5.6 µM | 1,100 compounds, 9.3% hits;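 active = inhibition above a per-plate limit, the mean inhibition of that plate's test compounds plus 3 SD, cut at about 25% in these data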
Large screens that a line does not name were inactive (follow-up assays come after a bar, where shown).

COc1ccc(OC(=O)N2CCOCC2)cc1	none | OX1R Ca confirm inactive | CHO Ca triplic inactive
CC1=Nc2ccccc2/C1=C\c1nc(-c2ccc(C(F)(F)F)cc2)oc1O	OX1R antag-2 40 | OX1R Ca confirm 51 | CHO Ca triplic 54
COc1ccccc1C(=O)Nc1nc(C)cc(C)n1	none (no result: GPR7 antagonist)
O=[N+]([O-])c1ccc(N/N=C/c2ccccc2O)cc1	none | OX1R Ca confirm inactive | CHO Ca triplic inactive
C[C@H](CO)N1C[C@H](C)[C@@H](CN(C)Cc2ccncc2)Oc2c(NS(=O)(=O)c3ccc(F)cc3)cccc2C1=O	none (no result: GPR7 antagonist)
COc1c(C)cc(Br)cc1C(=O)Nc1ccc(Cc2ccncc2)cc1	none | OX1R Ca confirm inactive | CHO Ca triplic inactive
O=C(CCN1C(=O)/C(=C/c2ccccc2)SC1=S)NNC(=O)c1cccnc1	OX1R antag-2 46 | OX1R Ca confirm 47 | CHO Ca triplic 69
N#CC(OC(=O)c1ccccc1)c1cccc([N+](=O)[O-])c1 (centres undefined)	none (no result: CHO parental Ca, OX1R antag-1, OX1R antag-2, GPR7 antagonist)
CCOC(=O)c1nn(-c2ccc(Cl)cc2Cl)c(=N)c(C#N)c1C	none (no result: GalR3 antag)
Cc1ccc(N2CC(C(=O)NCCC3=CCCCC3)CC2=O)cc1 (centres undefined)	none (no result: GPR7 antagonist)
COc1ccc(-c2cc([N+](=O)[O-])ccc2OCC(=O)N(C)CC(=O)Nc2ccc(C)cc2)cc1	none (no result: CHO parental Ca, OX1R antag-1, OX1R antag-2, GPR7 antagonist)
Cc1ccc(-c2cc(C(=O)N/N=C/c3ccc([N+](=O)[O-])o3)c3ccccc3n2)o1	none (no result: CHO parental Ca, OX1R antag-1, OX1R antag-2)
Cc1cccc(C(=O)/C=C2/c3ccccc3CC(C)(C)N2C)c1	none (no result: GalR3 antag)
CCOC(=O)c1c[nH]c2ccc([N+](=O)[O-])cc12	none (no result: CHO parental Ca, OX1R antag-1, OX1R antag-2, GPR7 antagonist)
C/C(=N/NC(=O)c1ccncc1)c1cc2ccc(O)cc2oc1=O	none | OX1R Ca confirm 66 | CHO Ca triplic 54
CCC(C)NS(=O)(=O)c1ccc(S(=O)(=O)N(CC(=O)Nc2ccccc2)Cc2ccco2)cc1 (centres undefined)	OX1R antag-2 49 | OX1R Ca confirm inactive | CHO Ca triplic inactive
Cc1cc([N+](=O)[O-])nn1CC(=O)NC(C)c1ccccc1 (centres undefined)	none
CN(c1ccc(OCC(=O)NCCc2ccccc2)cc1)S(=O)(=O)c1ccc(Cl)cc1	none (no result: GPR7 antagonist) | OX1R Ca confirm inactive | CHO Ca triplic inactive
CN(C)S(=O)(=O)c1ccc(-c2csc(N/N=C/c3ccco3)n2)cc1	none | OX1R Ca confirm 70 | CHO Ca triplic inactive
Cc1ccc(S(=O)(=O)N2CCOCC2)cc1NC(=O)COC(=O)CCc1c[nH]c2ccccc12	none (no result: GPR7 antagonist) | OX1R Ca confirm inactive | CHO Ca triplic inactive
N#CCSc1nnc(SCC#N)s1	none
COc1cc2c(cc1OC)C(c1ccccc1)N(C(=O)c1ccccc1)CC2 (centres undefined)	none
Cc1ccc(C)c(N(C(=O)c2csnn2)C(C(=O)NC2CCCC2)c2ccncc2)c1 (centres undefined)	none
O=C(OCc1ccc(COC(=O)c2cccnc2Cl)cc1)c1cccnc1Cl	OX1R antag-2 58 | OX1R Ca confirm 30 | CHO Ca triplic 36
CC1(c2ccc([N+](=O)[O-])cc2)NC(=O)N(CC(=O)Nc2ccc(N3CCCCC3)cc2)C1=O (centres undefined)	none (no result: GPR7 antagonist) | OX1R Ca confirm 48 | CHO Ca triplic inactive
COc1ccc(/C=c2\sc3nc(-c4ccccc4OC)nn3c2=O)c(OC)c1	OX1R antag-2 43 | OX1R Ca confirm 90 | CHO Ca triplic inactive
CCC(=O)c1ccc(OC(=O)c2ccc(Br)o2)cc1	none | OX1R Ca confirm 38 | CHO Ca triplic 39
CCc1noc(C)c1C(=O)Oc1ccc(N(C)S(=O)(=O)c2ccc(C)cc2)cc1	OX1R antag-2 55 (no result: GPR7 antagonist, GalR3 antag) | OX1R Ca confirm inactive | CHO Ca triplic inactive
COc1cc(Cn2c(N)c(C#N)c3nc4ccccc4nc32)cc(OC)c1	none | OX1R Ca confirm 33 | CHO Ca triplic inactive
CCCN1C(=O)c2ccc(C(=O)Nc3ccccc3C(=O)O)cc2C1=O	none
CN(CC(=O)Nc1ccc(Cl)c(Cl)c1)C(=O)CC1OC(=O)c2ccccc21 (centres undefined)	none (no result: GPR7 antagonist)
CCn1c(SCC(=O)N2CCCC2)nc2ccccc2c1=O	OX1R antag-2 34 | OX1R Ca confirm inactive | CHO Ca triplic inactive
CCN1/C(=C/C=C/C=C/C=C/c2sc3ccccc3[n+]2CC)Sc2ccccc21	none
COc1ccc2nc(SCC(=O)NCc3ccc(F)cc3)[nH]c2c1	none
O=C(C(=O)N1CCC(CNC(=O)C2COc3ccccc3O2)CC1)c1cccs1 (centres undefined)	none (no result: CHO parental Ca, OX1R antag-1, OX1R antag-2, GPR7 antagonist)
Cc1cc2nc(-c3nnnn3Cc3ccccc3)c(=O)[nH]c2cc1C	none (no result: CHO parental Ca, OX1R antag-1, OX1R antag-2, GPR7 antagonist)
COc1ccc2c(c1)c(C(=O)CN1CCN(C(=O)c3ccco3)CC1)c(C)n2C	none
COC(=O)c1c(C)[nH]c(C(=O)COC(=O)CCNS(=O)(=O)c2cccc(C(F)(F)F)c2)c1C	none (no result: GPR7 antagonist) | OX1R Ca confirm inactive | CHO Ca triplic inactive
COCC(=O)Nc1cc(C(=O)NCC(C)C)ccc1Cl	none | OX1R Ca confirm inactive | CHO Ca triplic inactive
CC1(c2ccc(OC(F)F)cc2)NC(=O)N(CC(=O)Nc2ccc(N3CCCCC3)cc2)C1=O (centres undefined)	none (no result: GPR7 antagonist) | OX1R Ca confirm 62 | CHO Ca triplic 32
COc1ccc(OC)c(C2=Nn3c(nnc3C3CCCCC3)SC2)c1	none
COc1ccc(NC(=O)CCc2nc(-c3ccc(C)cc3)no2)cc1Cl	none | OX1R Ca confirm inactive | CHO Ca triplic inactive
CCN(CC)c1ccc(/C=C/c2nc3ccccc3s2)cc1	none (no result: GalR3 antag)
O=C(NCc1nc(-c2ccc(C(F)(F)F)cc2)no1)Nc1cc(Cl)cc(Cl)c1	none | OX1R Ca confirm inactive | CHO Ca triplic 48
N#Cc1cc2cc3c(cc2nc1NCCNC(=S)NCCCN1CCOCC1)OCO3	none
Cc1cc(C(=O)COC(=O)c2ccc(O)cc2O)c(C)n1-c1ccccc1	none (no result: GPR7 antagonist) | OX1R Ca confirm inactive | CHO Ca triplic inactive
O=C(COc1ccc(Cl)cc1)Nc1cccc(S(=O)(=O)NCc2ccco2)c1	none (no result: GPR7 antagonist) | OX1R Ca confirm inactive | CHO Ca triplic inactive
CC(C)OC(=O)NCCOC(=O)Nc1ccc(Cl)cc1	none | OX1R Ca confirm inactive | CHO Ca triplic inactive
COc1ccc(-c2ccc(/C=C(\NC(=O)c3ccccc3)C(=O)N3CCOCC3)o2)cc1	none
CCc1c(C)sc(NC(=S)Nc2nc(C)cc(C)n2)c1C(=O)OC	none | OX1R Ca confirm 45 | CHO Ca triplic inactive
COc1c(C)cc(C(=O)C2CCCN(C(=O)c3cc4nc(C)cc(C)n4n3)C2)cc1C (centres undefined)	none
Cc1c(NC(=O)c2cccc(-c3cc4ccccc4oc3=O)c2)cccc1-c1nc2ncccc2o1	none | OX1R Ca confirm inactive | CHO Ca triplic inactive
Fc1ccc(C2CCCCN2Cc2nc(CC3CC3)no2)cc1 (centres undefined)	none
O=C1CC(=O)c2c1cccc2[N+](=O)[O-]	none (no result: CHO parental Ca, OX1R antag-1, OX1R antag-2, GalR3 antag)
O=C(O/N=C1\CCS(=O)(=O)c2sccc21)c1c(F)cccc1F	OX1R antag-2 44 | OX1R Ca confirm inactive | CHO Ca triplic inactive

Source: PubChem BioAssay (The Scripps Research Institute Molecular Screening Center)
